Screening data deposited in PubChem by several laboratories.
TMEM16A act: TMEM16A chloride channel activators or potentiators, primary screen, cell-based, HTS. Anoctamin-1 (Mus musculus), Q8BHY3. HEK293 TMEM16A/YFP-H148Q/I152L, iodide quench fluorescence; hits give low values. B-score at 10 µM. 340,000 compounds, 0.3% hits. AID 623877, 2012;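 active = fluorescence-ratio B-score plate-corrected deviation score at least 3 library SD below zero, with starting fluorescence score within 5 deviations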;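 note: channel opened by trigger with iodide after compound preincubation; score built on the fluorescence ratio of max minus min over baseline; more negative score means more quench and so TMEM16A activation or potentiation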
VIM-2 inhibitor: VIM-2 metallo-beta-lactamase inhibitors, primary screen, biochemical, epi-absorbance readout, Pseudomonas aeruginosa enzyme; purified VIM-2, nitrocefin hydrolysis, epi-absorbance fluorescence; inhibition, % at 5.6 µM; 290,000 compounds, 0.89% hits; AID 1527, 2009;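 active = inhibition above the mean of all tested compounds plus 3 SD, cutoff set per screening run, cut at about 7.5% in these data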;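 note: red hydrolysis product quenches plate fluorescence so inhibitors raise well fluorescence; 0% = enzyme with DMSO and 100% = DMSO without enzyme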
CHT inh: inhibitors of human choline transporter CHT; High affinity choline transporter 1 (Homo sapiens), Q9GZV3; CHT-expressing cells, membrane potential dye, choline response; hits give low values; B-score at 10 µM; 310,000 compounds, 0.86% hits; AID 488975, 2010;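 active = B-score over 3 SD under the library average, and starting fluorescence ratio not unusually high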;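 note: choline stimulus applied at its EC90 after an EC20 pre-addition; B-score computed on integrated fluorescence ratio after choline addition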
CHT allo act: CHT positive allosteric modulators, primary screen, cell-based, membrane potential dye, choline EC20; AID 488977, 2010; 310,000 compounds, 0.49% hits; High affinity choline transporter 1 (Homo sapiens), Q9GZV3; B-score at 10 µM; CHT-expressing cells; hits give high values; LV-AA mutant CHT in HEK293 cells;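 active = initial fluorescence not abnormally high and integrated response B-score, plate-corrected, over 3 SD above library mean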
IMP-1 inhibitor: IMP-1 metallo-beta-lactamase inhibitors, primary screen, biochemical, epi-absorbance readout, Pseudomonas aeruginosa enzyme; 290,000 compounds, 0.45% hits; purified IMP-1, nitrocefin hydrolysis, epi-absorbance fluorescence; metallo-beta-lactamase IMP-1 (Pseudomonas aeruginosa); inhibition, % at 5.6 µM;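 active = inhibition above the mean plus 3 SD of all compounds in the same screening run, cut at about 4.5% in these data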;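 note: 0% = IMP-1 with DMSO and 100% = DMSO wells lacking enzyme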
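System: Purified recombinant IMP-1 metallo-beta-lactamase enzyme | Measured by: Fluorescence quenching readout, ex 480/em 530 nm | Replication: Singlicate | Incubation: 15 min preincubation plus 25 min reaction at 25 °C | Evaluation: Percent inhibition from optical density relative to buffer-blank wells | Benchmarks: DMSO with and without IMP-1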
ANO1 block: TMEM16A chloride channel inhibitors, primary screen, cell-based, HTS; 310,000 compounds, 1.2% hits; normalized B-score (activity score, 25-100; higher = stronger inhibition) at 10 µM; Anoctamin-1 (Mus musculus), Q8BHY3; AID 588511, 2011; HEK293 TMEM16A/YFP iodide influx fluorescence, ionomycin;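 active = ratio plate-corrected score three or more library SD toward inhibition, starting fluorescence score within five deviations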;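 note: score derived from kinetic fluorescence span divided by baseline fluorescence per well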
CHT activ conf: CHT activators, confirmation, cell-based, membrane potential dye, duplicate; activation, % at 10 µM; shares compounds with CHT allo act; AID 504833, 2011; CHT-expressing cells, membrane potential dye fluorescence (FDSS); % of choline EC20–EC90 response window; HEK293 expressing CHT LV-AA mutant; choline added at its EC20; 2,500 compounds, 91% hits;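 active = primary screen active, with duplicate mean activation above negative control mean plus 3 SD, cut at about 11% in these data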
HEK293 MP dye: membrane potential response in parental HEK293 cells, counter-screen for CHT activator project, cell-based, membrane potential dye | shares compounds with CHT allo act | membrane potential dye fluorescence (FDSS); measured after EC20 choline addition | ratio readout change at 10 µM, hits read low | 2,500 compounds, 62% hits | AID 623908, 2012;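 active = duplicate-averaged ratio beyond 3 SD from buffer wells, up or down, though filed actives are nearly all decreases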
* hit, by the source's call; i = inactive; x = not tested or not shown. Rows were chosen to be rich in hits. Some 3.4% of all compounds tested hit in one or more screens of this group.

SMILES | TMEM16A act | VIM-2 inhibitor | CHT inh | CHT allo act | IMP-1 inhibitor | ANO1 block | CHT activ conf | HEK293 MP dye
COc1ccc(CCn2c(=N)c(C(=O)NC3CCCCC3)cc3c(=O)n4ccccc4nc32)cc1 | i | 5 | i | i | -3 | i | 43* | -48*
COc1cc(C(=O)NCc2nnc(SCC(=O)NC3CCCC3)o2)cc(OC)c1OC | i | -1 | i | i | 0 | i | x | x
Cc1ccn2cc(-c3cccc(NS(C)(=O)=O)c3)nc2c1 | i | -2 | i | 6.3* | -2 | i | 35* | -42*
Cc1cc(N2CCOCC2)n2cc(-c3ccc(F)cc3)nc2n1 | i | 2 | i | i | 0 | i | 31* | -21*
CCN(CC)c1ccc2cc(-c3nc(-c4ccc(OC)cc4)cs3)c(=O)oc2c1 | x | 2 | i | i | 2 | i | x | x
CCOC(=O)c1cnc(-n2nc(C)cc2C)nc1Nc1ccccc1OC | x | -2 | x | x | -5 | x | x | x
C=CCN1CCN(C(=O)c2cc3c(s2)CCC(CC)C3)CC1 (configuration not stated) | i | -3 | i | i | -3 | i | x | x
COc1ccc(C(CNC(=O)CSc2ccc(Br)cc2C)N2CCOCC2)cc1 (configuration not stated) | i | x | i | i | x | i | -1 | i
CCc1ccc(Nc2n[n+](-c3ccccc3)c(-c3ccc(OCc4ccccc4)cc3)s2)cc1 | i | -3 | i | 17* | -2 | 100* | 2 | i
O=C(Nc1ccc(C(=O)O)cc1)/C(=C\C=C\c1ccccc1)NC(=O)c1ccccc1Br | i | 0 | i | i | -1 | i | x | x
CC(C)CCN1C(Nc2ccccc2)=NC[C@@H]1Cc1ccccc1 | i | -1 | i | 7* | -2 | i | 21* | i
COc1ccc(OC(C)C(=O)N(C)Cc2nc(-c3cccc(C)c3)no2)cc1 (configuration not stated) | i | -1 | i | i | -3 | i | x | x
Cc1cc(C)c2[nH]c(=O)c(C(c3nnnn3CC3CCCO3)N3CCCC(C)C3)cc2c1 (configuration not stated) | i | -2 | i | 7.3* | -3 | i | 5 | i
CC(C)c1ccc(CN2C(=O)NC3(CCCCCC3)C2=O)cc1 | i | -2 | i | i | -3 | i | x | x
CCn1c(SCCN2CCOCC2)nc2c1c(=O)n(C)c(=O)n2C | i | 0 | i | i | -2 | i | 49* | -38*
COc1ccc(C(=O)C(C)[n+]2ccc(C)c3ccccc32)cc1[N+](=O)[O-] (configuration not stated) | i | -1 | i | 6.5* | -1 | i | 43* | -40*
C[C@H](NC(=O)C(c1ccccc1)c1ccccc1)c1ccccc1 | x | -3 | i | 7.9* | -1 | i | 6 | i
COc1ccccc1N1CCN(CCCCNC(=O)c2ccc3ccccc3c2)CC1 | i | x | i | 7.6* | x | i | 36* | -21*
CCOC(=O)c1c(-c2ccccc2)oc2ccc(OC(C)=O)cc12 | i | -4 | i | i | -3 | i | x | x
CCN(CC)CCSc1nnc2c3ccccc3n(CCc3ccccc3)c2n1 | i | 11* | i | 8.5* | -3 | i | 31* | -35*
CCCCCCCCCCOC(=O)Cn1c(COc2ccccc2OC)[n+](C)c2ccccc21 | -5.8* | -1 | i | 19* | -3 | 100* | 91* | -37*
COc1ccc(CCNC(=O)c2cc(-c3ccncc3)nc3ccc(S(=O)(=O)N4CCOCC4)cc23)cc1OC | i | 1 | i | i | 1 | i | x | x
Cc1cc(NC(=O)c2cnn3cccnc23)no1 | i | -2 | i | 7.7* | 3 | i | 63* | -54*
COCc1cc(C)nc(SCc2ccc(Br)cc2)c1C#N | i | x | i | i | x | i | x | x
COc1cc2cc[n+](Cc3ccc([N+](=O)[O-])cc3)cc2cc1OC | i | -1 | i | 7.1* | -1 | i | 71* | -79*
SMILES | TMEM16A act | VIM-2 inhibitor | CHT inh | CHT allo act | IMP-1 inhibitor | ANO1 block | CHT activ conf | HEK293 MP dye
COc1ccc(OC)c(C2=Nn3c(nnc3C3CCCCC3)SC2)c1 | i | 1 | i | i | -3 | i | x | x
CC(C)C[C@H]1CN=C(Nc2ccccc2)N1CC1CCCC1 | i | -3 | i | i | -4 | i | x | x
c1cncc(N=c2scc(-c3cccc4ccccc34)n2CCCn2ccnc2)c1 | i | -2 | i | 8.2* | 1 | i | 7 | i
CCOC(=O)N1N=C(c2ccc(C)cc2)CC1(O)C(F)(F)F (configuration not stated) | i | 0 | i | i | -1 | i | x | x
CCc1ccc(S(=O)(=O)Nc2cc3c(cc2N2CCOCC2)n(C)c(=O)c(=O)n3C)cc1 | i | -1 | i | 7.2* | -1 | i | 56* | -47*
COc1ccc(/C=N/Nc2ccccn2)cc1O | i | -1 | i | i | -3 | i | 35* | -48*
CC(C)c1ccc(NC(=O)c2cc([N+](=O)[O-])ccc2N2CCOCC2)cc1 | i | -2 | i | i | -2 | i | 29* | i
COc1ccc2c(=O)cc(-c3cccnc3)oc2c1OC | i | -1 | i | 7.6* | -1 | i | 79* | -72*
Cc1ccc(Cn2c(SCCN3CCCCC3)nc3c2c(=O)n(C)c(=O)n3C)cc1 | i | 2 | i | i | 0 | i | 49* | -44*
Cc1csc2cc(-c3cccc([N+](=O)[O-])c3)c(-c3cccc([N+](=O)[O-])c3)c[n+]12 | i | -1 | i | 9.3* | -4 | i | 86* | -87*
O=C(CN(C(=O)CNC(=O)c1ccco1)c1ccc(Cl)c(Cl)c1)NC1CCCCC1 | i | -3 | i | 6.9* | -3 | i | 39* | i
